# Columns and labels:
# Mus musculus [1] = assay: Increase in HDL-cholesterol in hemizygous human CETP transgenic mouse at 10 mg/kg, po dosed for 5 consecutive days; format: functional
# Procedure, shortened: (§1)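 Male hemizygous hCETP or hCETP/hApoB100 transgenic mice, 26−30 weeks, chow-fed. Compound suspended in 0.5% aqueous hydroxyethylcellulose, oral gavage each morning for 5 or 14 days. EDTA blood taken 7 h post-dose (fed for 5-day, after 4 h fast for 14-day) from vena facialis under isoflurane. HDL/LDL cholesterol measured on Cobas Integra 400 Plus. Mean ± SEM, one-way ANOVA with Bonferroni.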
# Cynomolgus monkey [2] = assay: Effect on heart rate in cynomolgus monkey up to 100 mg/kg by telemetry; format: ADME, organism-based, Macaca fascicularis; design: dose 100 mg/kg; conditions: in vivo
# Procedure, shortened: (§2)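 Acute telemetry study in conscious cynomolgus monkeys at doses up to 100 mg/kg. Blood pressure, left ventricular pressure, contractility, heart rate and ECG (PR, QRS, QT) recorded. Exposure followed as Cmax and MRT.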
# Mus musculus [3] = assay: Reduction in plasma LDL-cholesterol in human CETP/human ApoB-100 transgenic mouse at 3 mg/kg, po dosed for 14 consecutive days; format: functional
# Procedure, shortened: (§3)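 Hemizygous male human CETP/human apoB100 transgenic mice (B6.SJL-Tg(APOA-CETP)1Dsg Tg(APOB)1102Sgy N10), aged 26–30 weeks and chow-fed, received oral gavage each morning for 14 consecutive days. Compound was suspended in 0.5% aqueous hydroxyethylcellulose. EDTA blood was taken from the facial vein under isoflurane 7 h post-dose after a 4 h fast. Plasma LDL-cholesterol fraction was measured on an automated analyzer. Data are mean ± SEM.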
# [4] = Drug concentration in adipose fat tissue of hemizygous human CETP transgenic mouse at 3 mg/kg, po dosed for 5 consecutive days measured on day 3 after cessation of drug treatment; format: ADME, organism-based; design: dose 3 mg/kg, route oral; conditions: in vivo
# Procedure, shortened: (§4)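 Male hCETP transgenic mice given oral doses for 5 days in 0.5% hydroxyethylcellulose. Tissues and plasma collected at day 3 and day 21 after the last dose. Fat diluted 6:1 with acetonitrile and homogenized. Analysis by LC/MS/MS on a C18 column with QCs at 4.0−1000 nM, accepted within 30% of target.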
# Cynomolgus monkey [5] = assay: Effect on myocardial contractility in cynomolgus monkey up to 100 mg/kg by telemetry; format: ADME, organism-based, Macaca fascicularis, Myocardium; design: dose 100 mg/kg; conditions: in vivo; procedure, shortened: as §2
# Cynomolgus monkey [6] = assay: Effect on electrocardiogram parameters in cynomolgus monkey assessed as changes in QT-interval up to 100 mg/kg by telemetry; format: ADME, organism-based, Macaca fascicularis; design: dose 100 mg/kg; conditions: in vivo; procedure, shortened: as §2
# Plasma [7] = assay: Plasma concentration in hemizygous human CETP transgenic mouse at 10 mg/kg, po dosed for 5 consecutive days measured on day 5 and day 7 post dose; format: ADME, organism-based; design: dose 10 mg/kg, route oral; conditions: in vivo
# [8] = Drug concentration in kidney of hemizygous human CETP transgenic mouse at 3 mg/kg, po dosed for 5 consecutive days measured on day 21 after cessation of drug treatment; format: ADME, organism-based; design: dose 3 mg/kg, route oral; conditions: read-out: Drug uptake; procedure, shortened: as §4
# [9] = Mean residence time in C57BL/6J mouse at 1 umol/kg, iv; format: ADME, organism-based; conditions: in vivo
# Mus musculus [10] = assay: Increase in HDL-cholesterol in human CETP/human ApoB-100 transgenic mouse at 1 mg/kg, po dosed for 14 consecutive days; format: functional; procedure, shortened: as §1
# Plasma [11] = assay: Plasma concentration in hemizygous human CETP transgenic mouse at 3 mg/kg, po dosed for 5 consecutive days measured on day 5 and day 7 post dose; format: ADME, organism-based; design: dose 3 mg/kg, route oral; conditions: in vivo
# Mus musculus [12] = assay: Increase in HDL-cholesterol in hemizygous human CETP transgenic mouse at 3 mg/kg, po dosed for 5 consecutive days; format: functional; procedure, shortened: as §1
# [13] = Cmax in cynomolgus monkey up to 100 mg/kg; format: ADME, organism-based, Macaca fascicularis; design: dose 100 mg/kg; conditions: in vivo; procedure, shortened: as §2
# Mus musculus [14] = assay: Increase in HDL-cholesterol in hemizygous human CETP transgenic mouse dosed for 5 consecutive days via oral gavage; format: functional, organism-based; procedure, shortened: as §1
# Mus musculus [15] = assay: Reduction in LDL-cholesterol in hemizygous human CETP/human apoB100 transgenic mouse dosed for 14 consecutive days via oral gavage
# Mus musculus [16] = assay: Reduction in plasma LDL-cholesterol in human CETP/human ApoB-100 transgenic mouse at 1 mg/kg, po dosed for 14 consecutive days; format: functional; procedure, shortened: as §1
# Mus musculus [17] = assay: Reduction in plasma LDL-cholesterol in human CETP/human ApoB-100 transgenic mouse at 10 mg/kg, po dosed for 14 consecutive days; format: functional; procedure, shortened: as §3
# Kidney = assay: Drug concentration in kidney of hemizygous human CETP transgenic mouse at 3 mg/kg, po dosed for 5 consecutive days measured on day 3 after cessation of drug treatment; format: ADME, organism-based; design: dose 3 mg/kg, route oral; conditions: in vivo; procedure, shortened: as §4
# Cynomolgus monkey [18] = assay: Effect on electrocardiogram parameters in cynomolgus monkey assessed as changes in PR-interval up to 100 mg/kg by telemetry; format: ADME, organism-based, Macaca fascicularis; design: dose 100 mg/kg; conditions: in vivo; procedure, shortened: as §2
# [19] = Drug concentration in liver of hemizygous human CETP transgenic mouse at 3 mg/kg, po dosed for 5 consecutive days measured on day 21 after cessation of drug treatment; format: ADME, organism-based; design: dose 3 mg/kg, route oral; conditions: read-out: Drug uptake; procedure, shortened: as §4
# [20] = Drug concentration in testes of hemizygous human CETP transgenic mouse at 3 mg/kg, po dosed for 5 consecutive days measured on day 3 after cessation of drug treatment; format: ADME, organism-based, Testis; design: dose 3 mg/kg, route oral; conditions: in vivo; procedure, shortened: as §4
# Muscle tissue = assay: Drug concentration in muscle of hemizygous human CETP transgenic mouse at 3 mg/kg, po dosed for 5 consecutive days measured on day 3 after cessation of drug treatment; format: ADME, organism-based; design: dose 3 mg/kg, route oral; conditions: in vivo; procedure, shortened: as §4
# Liver = assay: Drug concentration in liver of hemizygous human CETP transgenic mouse at 3 mg/kg, po dosed for 5 consecutive days measured on day 3 after cessation of drug treatment; format: ADME, organism-based; design: dose 3 mg/kg, route oral; conditions: in vivo; procedure, shortened: as §4
# Mus musculus [21] = assay: Increase in HDL-cholesterol in human CETP/human ApoB-100 transgenic mouse at 3 mg/kg, po dosed for 14 consecutive days; format: functional; procedure, shortened: as §1
# [22] = AUC (0 to 24 hrs) in C57BL/6J mouse at 10 umol/kg, po; format: ADME, organism-based; design: time < 24 hr, dose 10 umol/kg, route oral; conditions: plasma
# [23] = Drug concentration in adipose fat tissue of hemizygous human CETP transgenic mouse at 3 mg/kg, po dosed for 5 consecutive days measured on day 21 after cessation of drug treatment; format: ADME, organism-based; design: dose 3 mg/kg, route oral; conditions: read-out: Drug uptake; procedure, shortened: as §4
# [24] = Mean residence time in cynomolgus monkey up to 100 mg/kg; format: ADME, organism-based, Macaca fascicularis; design: dose 100 mg/kg; conditions: in vivo; procedure, shortened: as §2
# [25] = target: T1, Cholesteryl ester transfer protein (Homo sapiens, UniProt P11597); assay: Inhibition of human recombinant CETP in presence of 88% human plasma by fluorescence transfer assay
# T1 sequence (P11597 whole entry): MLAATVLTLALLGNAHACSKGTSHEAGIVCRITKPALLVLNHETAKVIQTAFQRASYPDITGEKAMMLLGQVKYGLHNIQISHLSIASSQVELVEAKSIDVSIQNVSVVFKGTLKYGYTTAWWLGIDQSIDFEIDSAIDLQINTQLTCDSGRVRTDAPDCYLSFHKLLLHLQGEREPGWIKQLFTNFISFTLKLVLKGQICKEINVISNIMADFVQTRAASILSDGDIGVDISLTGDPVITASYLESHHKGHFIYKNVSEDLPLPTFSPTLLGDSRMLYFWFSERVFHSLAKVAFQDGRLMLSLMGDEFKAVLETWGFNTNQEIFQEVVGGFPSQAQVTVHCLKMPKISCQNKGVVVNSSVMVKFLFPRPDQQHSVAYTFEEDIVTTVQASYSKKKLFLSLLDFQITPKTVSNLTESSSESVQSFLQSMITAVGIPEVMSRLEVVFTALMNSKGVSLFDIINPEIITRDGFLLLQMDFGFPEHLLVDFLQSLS
# Procedure, shortened: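 Fluorescent neutral-lipid transfer from donor to acceptor particles by human recombinant CETP, with the test compound added in DMSO. Incubation 3 h at 37 °C. CE transfer is read as the fluorescence change at 485/535 nm. IC50 comes from a four-parameter logistic fit with variable slope. For this line the reaction contains 88% human plasma.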
structure (smiles),measurement,setting,value
CC(C)c1nc2c(c3c1[C@@H](c1ccc(C(F)(F)F)cc1)OC31CCOCC1)[C@@H](O)CC(C)(C)C2,Activity,Mus musculus [1],37.4%
same,Activity,Cynomolgus monkey [2],Non-toxic
same,inhibition in vivo at 3 mg/kg,Mus musculus [3],49%
same,Drug uptake,[4],Active
same,Activity,Cynomolgus monkey [5],Non-toxic
same,Activity,Cynomolgus monkey [6],Non-toxic
same,concentration,Plasma [7],671 nM
same,concentration at 21 days after cessation of treatment,[8],< 30 nM
same,MRT,[9],6.1 h
same,Activity,Mus musculus [10],23.5%
same,concentration,Plasma [11],206 nM
same,Activity,Mus musculus [12],74.4%
same,Cmax,[13],> 10000 nM
same,Activity,Mus musculus [14],Dose-dependent effect
same,Activity,Mus musculus [15],Dose-dependent effect
same,inhibition in vivo at 1 mg/kg,Mus musculus [16],26.2%
same,inhibition in vivo at 10 mg/kg,Mus musculus [17],60%
same,Drug uptake,Kidney,Active
same,Activity,Cynomolgus monkey [18],Non-toxic
same,concentration at 21 days after cessation of treatment,[19],< 30 nM
same,Drug uptake,[20],Active
same,Drug uptake,Muscle tissue,Active
same,Drug uptake,Liver,Active
same,Activity,Mus musculus [21],32.3%
same,AUC(0-t) at 24 h,[22],4.9 µM·h
same,concentration at 21 days after cessation of treatment,[23],< 30 nM
same,MRT,[24],> 20 h
same,IC50,[25],151 nM

# Source: ChEMBL document CHEMBL3351249, “Potent cholesteryl ester transfer protein inhibitors of reduced lipophilicity: 1,1'-spiro-substituted hexahydrofuroquinoline derivatives” (J Med Chem, 2014)
